The nature of the data set: Cytotoxicity against murine macrophages, alamarBlue, 24 h. It is filed as cell-based. Particulars: mouse, J774A.1 murine macrophages. The procedure, abridged: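 J774A.1 macrophages were kept in DMEM with 10% FBS at 37 °C, 5% CO2. Cells were seeded at 10^4/well and allowed 3–4 h to adhere. Serial dilutions were added with 10% alamarBlue for 24 h at 37 °C, 5% CO2, then fluorescence was read. CC50 was derived by four-parameter variable-slope nonlinear regression.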
A general note: Resazurin is reduced to fluorescent resorufin, in cell work by metabolically active cells.

For orientation: CC50 means the concentration giving 50% cytotoxicity. Low readings indicate greater toxicity to the cells, high ones lower toxicity to the cells. On to `O=C(Cn1ccnc1[N+](=O)[O-])NCc1ccccc1` [B, benznidazole], for which the CC50 at 24 h was found to be 399.9 ± 1.4 µM.

`CCCCCCCCCCCCCCCCOP(=O)([O-])OCC[N+](C)(C)C` [M, miltefosine] displayed a CC50 at 24 h of 72.2 ± 8.85 µM.

For the origin of these results see publication PMC10950693 (International Journal for Parasitology: Drugs and Drug …, 2024).
